Results: ChEMBL document CHEMBL1121548, “Structure-activity relationships of pyrrole amidine antiviral antibiotics. 2. Preparation of mono- and tripyrrole derivatives of congocidine” (1980)

Key:
Human alphaherpesvirus 1 [1] = assay: In vitro ability to inhibit synthesis of herpes simplex virus (HSV) DNA in isolated nuclei at dose 25 ug/mL
Human alphaherpesvirus 1 [2] = assay: In vitro ability to inhibit synthesis of herpes simplex virus (HSV) DNA in isolated nuclei at dose 50 ug/mL
Nucleic Acid [3] = assay: In vitro ability to inhibit HSV DNA polymerase activity in vitro using activated calf thymus DNA as atemplate at dose 200 ug/mL; format: nucleic-acid assay; conditions: herpes simplex virus
Human alphaherpesvirus 1 [4] = assay: In vitro ability to inhibit synthesis of herpes simplex virus (HSV) DNA in isolated nuclei at dose 400 ug/mL
Nucleic Acid [5] = assay: In vitro ability to inhibit HSV DNA polymerase activity in vitro using activated calf thymus DNA as atemplate at dose 25 ug/mL; format: nucleic-acid assay; conditions: herpes simplex virus
Nucleic Acid [6] = assay: In vitro ability to inhibit HSV DNA polymerase activity in vitro using activated calf thymus DNA as atemplate at dose 50 ug/mL; format: nucleic-acid assay; conditions: herpes simplex virus
Human alphaherpesvirus 1 [7] = assay: Compound were tested for their ability to inhibit HSV replication at their maximal nontoxic concentration; conditions: herpes simplex virus
Nucleic Acid [8] = assay: In vitro ability to inhibit HSV DNA polymerase activity in vitro using activated calf thymus DNA as atemplate at dose 400 ug/mL; format: nucleic-acid assay; conditions: herpes simplex virus
Human alphaherpesvirus 1 [9] = assay: In vitro ability to inhibit synthesis of herpes simplex virus (HSV) DNA in isolated nuclei at dose 200 ug/mL
Nucleic Acid [10] = assay: In vitro ability to inhibit HSV DNA polymerase activity in vitro using activated calf thymus DNA as atemplate at dose 100 ug/mL; format: nucleic-acid assay; conditions: herpes simplex virus
BSC-1 = assay: Evaluation of titer of virus progeny produced in untreated infected cells and in cells treated with the compound by plaque assay on BSC-1 cells.; format: functional, Cercopithecidae; set-up: concentration or dose not given beside the values
In short: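 HSV type 1-infected cell cultures were exposed to drug at the maximal nontoxic concentration. Toxicity means cell death within 2 days of drug incubation at 37 °C; the maximal nontoxic level is the concentration whose twofold increase causes toxicity. Progeny virus titer was determined by plaque assay on BSC-1 cells. Yield is expressed as a percentage of the untreated infected-cell yield (taken as 100%).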

Human alphaherpesvirus 1 [11] = assay: In vitro ability to inhibit synthesis of herpes simplex virus (HSV) DNA in isolated nuclei at dose 100 ug/mL
Human alphaherpesvirus 2 = assay: Compound were tested for their ability to inhibit HSV replication at their maximal nontoxic concentration; 400 ug/mL of the drug was not toxic; format: functional, organism-based; conditions: herpes simplex virus

Row | SMILES | inhibition at 25 µg/mL (Human alphaherpesvirus 1 [1]) [%] | inhibition at 50 µg/mL (Human alphaherpesvirus 1 [2]) [%] | inhibition (Nucleic Acid [3]) [%] | inhibition at 400 µg/mL (Human alphaherpesvirus 1 [4]) [%] | inhibition (Nucleic Acid [5]) [%] | inhibition (Nucleic Acid [6]) [%] | Concentration (Human alphaherpesvirus 1 [7]) [µg/mL] | inhibition (Nucleic Acid [8]) [%] | inhibition at 200 µg/mL (Human alphaherpesvirus 1 [9]) [%] | inhibition (Nucleic Acid [10]) [%] | Inhibition (BSC-1) [%] | inhibition at 100 µg/mL (Human alphaherpesvirus 1 [11]) [%] | Concentration (Human alphaherpesvirus 2) [µg/mL]
1 | Cl.Cn1cc(NC(=O)c2cc(NC(=O)c3cc(NC(=O)CN=C(N)N)cn3C)cn2C)cc1C(=O)NCCC#N | 56 | 68 | 79 | 89 | 12 | 35 | 50 | 91 | 87 | 68 | 93.14 | – | –
2 | CC(CC(=N)N)NC(=O)c1cc(NC(=O)c2cc(NC(=O)c3cc(NC(=O)CN=C(N)N)cn3C)cn2C)cn1C.Cl.Cl (stereo not drawn) | 56 | 73 | 96 | 97 | 26 | 59 | 10 | 97 | 91 | 83 | 99.3 | 83 | –
3 | Cl.Cl.Cn1cc(NC(=O)c2cc(NC(=O)CNC(=N)N)cn2C)cc1C(=O)NCCC(=N)N [CONGOCIDINE] | 64 | 67 | 90 | 88 | 30 | 61 | 5 | 93 | 71 | 78 | 98.1 | 61 | –
4 | Cl.Cl.Cn1cc(NC(=O)c2cc(NC(=O)c3cc(NC(=O)CN=C(N)N)cn3C)cn2C)cc1C(=O)NCCC(=N)N | 78 | 84 | 94 | 97 | 25 | 64 | 25 | 99 | 97 | 93 | 99.7 | 92 | –
5 | Cl.Cl.Cn1cc(NC(=O)c2cc(NC(=O)c3cc(NC=O)cn3C)cn2C)cc1C(=O)NCCC(=N)N | 79 | 85 | 98 | 98 | 20 | 62 | 25 | 99 | 95 | 85 | 99.7 | 89 | –
6 | Cl.Cl.Cn1cc(NC(=O)c2cc(NC(=O)c3cc(NC(=O)CN=C(N)N)cn3C)cn2C)cc1C(=O)NCC(=N)N | – | – | 99 | – | 39 | 83 | 100 | 99 | – | 89 | 99.7 | – | –
7 | CC(CC#N)NC(=O)c1cc(NC(=O)c2cc(NC(=O)c3cc(NC(=O)CN=C(N)N)cn3C)cn2C)cn1C.Cl (stereo not drawn) | – | – | – | – | – | – | – | – | – | – | 90.9 | – | > 400
